Legend:
[1] = system: Micrococcus luteus; test: Antibacterial activity against Micrococcus luteus La 2971 after 24 hrs by broth micro dilution method; assay type: functional
[2] = system: Klebsiella pneumoniae; test: Antibacterial activity against Klebsiella pneumoniae UC57 after 24 hrs by broth micro dilution method; assay type: functional
[3] = system: Escherichia coli; test: Antibacterial activity against Escherichia coli ATCC 11230 after 24 hrs by broth micro dilution method; assay type: functional
[4] = system: Proteus vulgaris; test: Antibacterial activity against Proteus vulgaris ATCC 8427 after 24 hrs by broth micro dilution method; assay type: functional
[5] = system: Mycolicibacterium smegmatis; test: Antibacterial activity against Mycobacterium smegmatis CCM 2067 after 24 hrs by broth micro dilution method; assay type: functional
[6] = system: Pseudomonas aeruginosa; test: Antibacterial activity against Pseudomonas aeruginosa ATCC 27853 after 24 hrs by broth micro dilution method; assay type: functional
[7] = system: Staphylococcus aureus; test: Antibacterial activity against Staphylococcus aureus ATCC 6538 after 24 hrs by broth micro dilution method; assay type: functional
[8] = system: Listeria monocytogenes; test: Antibacterial activity against Listeria monocytogenes ATCC 15313 after 24 hrs by broth micro dilution method; assay type: functional
[9] = system: Bacillus cereus; test: Antibacterial activity against Bacillus cereus ATCC 7064 after 24 hrs by broth micro dilution method; assay type: functional
[10] = system: Bacillus cereus; test: Antibacterial activity against Bacillus cereus ATCC 7064 at 5 ug after 24 hrs by agar disk diffusion assay; assay type: functional; conditions: ATCC 7064, 24 h, read-out: IZ
How it was run: (§1)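 Disk diffusion with sterile 6 mm discs loaded with DMSO solutions of the test agents and placed on inoculated agar. Bacteria were pre-grown in Nutrient Broth at 30 °C for 24 h, and plates were incubated at 35 °C for 24 h. Each plate carried a reference antibiotic disc matched to the organism, and a DMSO-only solvent control was run.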

[11] = system: Listeria monocytogenes; test: Antibacterial activity against Listeria monocytogenes ATCC 15313 at 5 ug after 24 hrs by agar disk diffusion assay; assay type: functional; conditions: ATCC 15313, 24 h, read-out: IZ; how it was run: as §1
[12] = system: Pseudomonas aeruginosa; test: Antibacterial activity against Pseudomonas aeruginosa ATCC 27853 at 5 ug after 24 hrs by agar disk diffusion assay; assay type: functional; conditions: ATCC 27853, 24 h, read-out: IZ; how it was run: as §1
[13] = system: Mycolicibacterium smegmatis; test: Antibacterial activity against Mycobacterium smegmatis CCM 2067 at 5 ug after 24 hrs by agar disk diffusion assay; assay type: functional; conditions: CCM 2067, 24 h, read-out: IZ; how it was run: as §1
[14] = system: Proteus vulgaris; test: Antibacterial activity against Proteus vulgaris ATCC 8427 at 5 ug after 24 hrs by agar disk diffusion assay; assay type: functional; conditions: ATCC 8427, 24 h, read-out: IZ; how it was run: as §1
[15] = system: Micrococcus luteus; test: Antibacterial activity against Micrococcus luteus La 2971 at 5 ug after 24 hrs by agar disk diffusion assay; assay type: functional; conditions: La 2971, 24 h, read-out: IZ; how it was run: as §1
[16] = system: Klebsiella pneumoniae; test: Antibacterial activity against Klebsiella pneumoniae UC57 at 5 ug after 24 hrs by agar disk diffusion assay; assay type: functional; conditions: UC57, 24 h, read-out: IZ; how it was run: as §1
[17] = system: Staphylococcus aureus; test: Antibacterial activity against Staphylococcus aureus ATCC 6538 at 5 ug after 24 hrs by agar disk diffusion assay; assay type: functional; conditions: ATCC 6538, 24 h, read-out: IZ
How it was run: (§2)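 Sterile 6 mm paper discs were loaded with ligand solution freshly prepared in DMSO and placed on inoculated agar. The inoculum came from broth cultures: bacteria in Nutrient Broth at 30 °C for 24 h, yeasts in Malt Extract Broth for 48 h. Plates were incubated at 35 °C for 24 h (bacteria) or 25 °C for 72 h (yeasts). A DMSO solvent control and a reference antibiotic disc were included on each plate.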

[18] = system: Escherichia coli; test: Antibacterial activity against Escherichia coli ATCC 11230 at 5 ug after 24 hrs by agar disk diffusion assay; assay type: functional; conditions: ATCC 11230, 24 h, read-out: IZ; how it was run: as §1
[19] = system: Candida albicans; test: Antifungal activity against Candida albicans ATCC 10231 at 10 ug after 72 hrs by agar disk diffusion assay; assay type: functional; conditions: ATCC 10231, 72 h, read-out: IZ; how it was run: as §2
[20] = system: Hanseniaspora guilliermondii; test: Antifungal activity against Hanseniaspora guilliermondii DSM 3432 at 10 ug after 72 hrs by agar disk diffusion assay; assay type: functional; conditions: DSM 3432, 72 h, read-out: IZ; how it was run: as §2
[21] = system: Debaryomyces hansenii; test: Antifungal activity against Debaryomyces hansenii DSM 70238 at 10 ug after 72 hrs by agar disk diffusion assay; assay type: functional; conditions: DSM 70238, 72 h, read-out: IZ; how it was run: as §2
[22] = system: Rhodotorula mucilaginosa; test: Antifungal activity against Rhodotorula rubra DSM 70403 at 10 ug after 72 hrs by agar disk diffusion assay; assay type: functional; conditions: DSM 70403, 72 h, read-out: IZ; how it was run: as §2
[23] = system: Kluyveromyces marxianus; test: Antifungal activity against Kluyveromyces fragilis NRRL 2415 at 10 ug after 72 hrs by agar disk diffusion assay; assay type: functional; conditions: NRRL 2415, 72 h, read-out: IZ; how it was run: as §2
[24] = system: Debaryomyces hansenii; test: Antifungal activity against Debaryomyces hansenii DSM 70238 after 24 hrs by broth micro dilution method; assay type: functional
How it was run: (§3)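 Broth microdilution was run in cation-adjusted Mueller Hinton Broth. Compounds were dissolved in DMSO at 2 mg mL^-1 and serially diluted two-fold. Yeast precultures were grown in Malt Extract Broth for 48 h. The final inoculum was about 10⁶ cfu mL^-1, and plates were incubated at 37 °C for 24 h. The MIC was read from this series.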

[25] = system: Hanseniaspora guilliermondii; test: Antifungal activity against Hanseniaspora guilliermondii DSM 3432 after 24 hrs by broth micro dilution method; assay type: functional; how it was run: as §3
[26] = system: Rhodotorula mucilaginosa; test: Antifungal activity against Rhodotorula rubra DSM 70403 after 24 hrs by broth micro dilution method; assay type: functional; how it was run: as §3
[27] = system: Candida albicans; test: Antifungal activity against Candida albicans ATCC 10231 after 24 hrs by broth micro dilution method; assay type: functional; how it was run: as §3
[28] = system: Hanseniaspora guilliermondii; test: Antifungal activity against Hanseniaspora guilliermondii DSM 3432 at 100 ug after 72 hrs by agar disk diffusion assay; assay type: functional, organism-based
How it was run: (§4)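 Yeasts were pre-grown in Malt Extract Broth for 48 h. Sterile 6 mm discs loaded with compound solutions freshly made in DMSO were placed on inoculated agar and incubated at 25 °C for 72 h. The medium was supplemented with DMSO as a solvent control, and an appropriate reference antifungal disc was added to each plate.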

[29] = system: Kluyveromyces marxianus; test: Antifungal activity against Kluyveromyces fragilis NRRL 2415 after 24 hrs by broth micro dilution method; assay type: functional; how it was run: as §3
[30] = system: Kluyveromyces marxianus; test: Antifungal activity against Kluyveromyces fragilis NRRL 2415 at 100 ug after 72 hrs by agar disk diffusion assay; assay type: functional, organism-based; how it was run: as §4
[31] = system: Debaryomyces hansenii; test: Antifungal activity against Debaryomyces hansenii DSM 70238 at 100 ug after 72 hrs by agar disk diffusion assay; assay type: functional, organism-based; how it was run: as §4
[32] = system: Rhodotorula mucilaginosa; test: Antifungal activity against Rhodotorula rubra DSM 70403 at 100 ug after 72 hrs by agar disk diffusion assay; assay type: functional, organism-based; how it was run: as §4
[33] = system: Mycolicibacterium smegmatis; test: Antibacterial activity against Mycobacterium smegmatis CCM 2067 at 30 ug after 24 hrs by agar disk diffusion assay; assay type: functional; conditions: CCM 2067, 24 h, read-out: IZ; how it was run: as §1
[34] = system: Proteus vulgaris; test: Antibacterial activity against Proteus vulgaris ATCC 8427 at 30 ug after 24 hrs by agar disk diffusion assay; assay type: functional; conditions: ATCC 8427, 24 h, read-out: IZ; how it was run: as §1
[35] = system: Micrococcus luteus; test: Antibacterial activity against Micrococcus luteus La 2971 at 30 ug after 24 hrs by agar disk diffusion assay; assay type: functional; conditions: La 2971, 24 h, read-out: IZ; how it was run: as §1
[36] = system: Staphylococcus aureus; test: Antibacterial activity against Staphylococcus aureus ATCC 6538 at 30 ug after 24 hrs by agar disk diffusion assay; assay type: functional; conditions: ATCC 6538, 24 h, read-out: IZ; how it was run: as §2
[37] = system: Escherichia coli; test: Antibacterial activity against Escherichia coli ATCC 11230 at 30 ug after 24 hrs by agar disk diffusion assay; assay type: functional; conditions: ATCC 11230, 24 h, read-out: IZ
How it was run: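 Bacteria pre-grown in Nutrient Broth at 30 °C for 24 h. Sterile 6 mm discs loaded with compound solutions freshly made in DMSO were placed on inoculated agar and incubated at 35 °C for 24 h. The medium was supplemented with DMSO as a solvent control, and an appropriate reference antibiotic disc was added to each plate.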

[38] = system: Klebsiella pneumoniae; test: Antibacterial activity against Klebsiella pneumoniae UC57 at 30 ug after 24 hrs by agar disk diffusion assay; assay type: functional; conditions: UC57, 24 h, read-out: IZ; how it was run: as §1
[39] = system: Pseudomonas aeruginosa; test: Antibacterial activity against Pseudomonas aeruginosa ATCC 27853 at 30 ug after 24 hrs by agar disk diffusion assay; assay type: functional; conditions: ATCC 27853, 24 h, read-out: IZ; how it was run: as §1
[40] = system: Listeria monocytogenes; test: Antibacterial activity against Listeria monocytogenes ATCC 15313 at 30 ug after 24 hrs by agar disk diffusion assay; assay type: functional; conditions: ATCC 15313, 24 h, read-out: IZ; how it was run: as §1
[41] = system: Bacillus cereus; test: Antibacterial activity against Bacillus cereus ATCC 7064 at 30 ug after 24 hrs by agar disk diffusion assay; assay type: functional; conditions: ATCC 7064, 24 h, read-out: IZ; how it was run: as §1

GENTAMICIN
MIC [1]: 25 µg/mL
MIC [2]: 6.25 µg/mL
MIC [3]: 6.25 µg/mL
MIC [4]: 6.25 µg/mL
MIC [5]: 12.5 µg/mL
MIC [6]: 6.25 µg/mL
MIC [7]: 25 µg/mL
MIC [8]: 12.5 µg/mL
MIC [9]: 6.25 µg/mL

CC1COc2c(N3CCN(C)CC3)c(F)cc3c(=O)c(C(=O)O)cn1c23 (stereo unspecified) [OFLOXACIN]
zone of inhibition at 5 µg/disc [10]: 44 mm
zone of inhibition at 5 µg/disc [11]: 30 mm
zone of inhibition at 5 µg/disc [12]: 28 mm
zone of inhibition at 5 µg/disc [13]: 32 mm
zone of inhibition at 5 µg/disc [14]: 30 mm
zone of inhibition at 5 µg/disc [15]: 28 mm
zone of inhibition at 5 µg/disc [16]: 28 mm
zone of inhibition at 5 µg/disc [17]: 24 mm
zone of inhibition at 5 µg/disc [18]: 30 mm

Clc1ccccc1C(c1ccccc1)(c1ccccc1)n1ccnc1 [CLOTRIMAZOLE]
zone of inhibition at 10 µg/disc [19]: 16 mm
zone of inhibition at 10 µg/disc [20]: 22 mm
zone of inhibition at 10 µg/disc [21]: 18 mm
zone of inhibition at 10 µg/disc [22]: 18 mm
zone of inhibition at 10 µg/disc [23]: 15 mm

NYSTATIN
MIC [24]: 12.5 µg/mL
MIC [25]: 3.12 µg/mL
MIC [26]: 6.25 µg/mL
MIC [27]: 3.12 µg/mL
inhibition zone (IZ) [28]: 21 mm
MIC [29]: 6.25 µg/mL
inhibition zone (IZ) [30]: 20 mm
inhibition zone (IZ) [31]: 16 mm
inhibition zone (IZ) [32]: 18 mm

CN(C)[C@@H]1C(O)=C(C(N)=O)C(=O)[C@@]2(O)C(O)=C3C(=O)c4c(O)cccc4[C@@](C)(O)[C@H]3C[C@@H]12 [TETRACYCLINE]
zone of inhibition at 30 µg/disc [33]: 24 mm
zone of inhibition at 30 µg/disc [34]: 25 mm
zone of inhibition at 30 µg/disc [35]: 26 mm
zone of inhibition at 30 µg/disc [36]: 26 mm
zone of inhibition at 30 µg/disc [37]: 28 mm
zone of inhibition at 30 µg/disc [38]: 30 mm
zone of inhibition at 30 µg/disc [39]: 22 mm
zone of inhibition at 30 µg/disc [40]: 28 mm
zone of inhibition at 30 µg/disc [41]: 34 mm

— ChEMBL document CHEMBL1156002, “Synthesis, Raman, FT-IR, NMR spectroscopic characterization, antimicrobial activity, cytotoxicity and DNA binding of new mixed aza-oxo-thia macrocyclic compounds” (2009)
